Assay results collected from several papers.
Each line is one published result; the experiments were not run side by side.
Effect on: cell growth or viability

SMILES | cell line | assay | setting | IC50 [nM]
O=C1Nc2ccccc2C1=Nc1cccc(Cl)c1 | B16 | MTT | 48 h | > 100000
O=C(CSc1nc2ccccc2s1)N/N=C/c1ccc(OCC(=O)Nc2cccc(Br)c2)cc1 | Z-138 | MTS | 72 h | > 100000
COc1cc([C@@H]2c3cc4c(cc3[C@@H](O[C@@H]3O[C@@H]5CO[C@@H](C)O[C@H]5[C@H](O)[C@H]3O)[C@H]3COC(=O)[C@H]23)OCO4)cc(OC)c1O | Z-138 | MTS | 72 h | 30
COc1cc(N=C2C(=O)N(Cc3ccccc3)c3ccccc32)cc(OC)c1 | B16 | MTT | 48 h | 570
Cc1nn(-c2ccc(S(=O)(=O)N3CCN(C)CC3)cc2)c2nn3nnnc3nc12 | DLD-1 | MTT | – | 80
Cc1cccc(N=C2C(=O)N(Cc3cccc(Cl)c3)c3ccccc32)c1 | B16 | MTT | 48 h | 6710
CONC(=O)c1cccc2c1cc(C)n2-c1nc2c(c(NCc3ccccc3)n1)CCCN2 | BXPC-3 | – | 72 h | 1400
FC(F)(F)c1cc(OCc2cc(-c3ccccn3)no2)c2ccccc2n1 | Z-138 | MTS | 72 h | > 100000
Cc1ccc(CN2C(=O)C(=Nc3cccc(C)c3)c3ccccc32)cc1 | B16 | MTT | 48 h | 440
COc1cccc2c1C(=O)c1c(O)c3c(c(O)c1C2=O)C[C@@](O)(C(=O)CO)C[C@@H]3O[C@H]1C[C@H](N)[C@H](O)[C@H](C)O1 | BXPC-3 | – | 96 h | 124
CC(C)c1cccc(C(C)C)c1N=C1C(=O)N(Cc2ccc(Br)cc2)c2ccccc21 | B16 | MTT | 48 h | 34200
c1ccc(-c2cc(CNc3cccc4cccnc34)on2)cc1 | Z-138 | MTS | 72 h | 35300
O=C(CSc1nc2ccccc2s1)N/N=C/c1ccc(OCC(=O)Nc2cccc([N+](=O)[O-])c2)cc1 | Z-138 | MTS | 72 h | > 100000
N#Cc1ccc(-c2cc(CNc3cccc4cccnc34)on2)cc1 | Z-138 | MTS | 72 h | 10800
Cc1cc2c(C(=O)O)cccc2n1-c1nc2c(c(NCc3ccccc3)n1)CCCN2 | ARP-1 | – | 72 h | 900
N#Cc1ccc(-c2cc(COc3cc(C(F)(F)F)nc4ccccc34)on2)cc1 | Z-138 | MTS | 72 h | 36700
Cc1cc2c(C(N)=O)cccc2n1-c1nc2c(c(NCc3ccccc3)n1)CCCN2 | ARP-1 | – | 72 h | 1300
O=c1cc(OCc2cc(-c3ccc(Cl)cc3Cl)no2)c2ccccc2o1 | Z-138 | MTS | 72 h | > 100000
O=C1C(=Nc2ccc(Cl)cc2Br)c2ccccc2N1Cc1ccc([N+](=O)[O-])cc1 | B16 | MTT | 48 h | 2140
